Shown are actives, neighbours in structure and some others; about 2.4% of the full set was active somewhere.
STAT3 inh – reduces IL-6 driven STAT3 reporter signal; inhibition, % at 5.5 µM; U3A cells, IL-6 STAT3-luciferase reporter, luminescence; host cell line lacks STAT1; AID 862; hit rate 0.89% among 190,000;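 active = inhibition above the mean inhibition across all screened compounds plus 3 SD, cut at about 44% in these data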;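 also: 0% = DMSO only wells and 100% = 100 µM nifuroxazide control wells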
bCat nuc transl – beta-catenin nuclear translocation modulation | HeLa beta-catenin nuclear translocation, immunofluorescence imaging | nuclear translocation activity, % at 5 µM | hit rate 0.3% among 190,000 | AID 1665;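 active = nuclear translocation activity above 50% at 5 µM, with a well cell count of 50 or more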;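 also: per-cell ratio of nuclear to cytoplasmic median beta-catenin stain intensity; plate controls were DMSO negative control for no effect and GSK-3 inhibitor IX positive control for full effect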
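Test system: human HeLa cell line; Doses: 5 µM primary, 0.02–20 µM confirmation; Incubation: 24 h compound exposure, 37°C; Detection: beta-catenin immunofluorescence imaging with DAPI; Read-out: beta-catenin nuclear/cytoplasmic ratio, % activation.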
STAT3 activator – activators of IL-6 induced STAT3 signaling. activation (% of control), % at 5.6 µM. hit rate 0.91% among 190,000. U3A cells, IL-6 STAT3-luciferase reporter, luminescence; 100% = signal with IL-6 EC80 alone;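 active = activation above the screen-wide mean of compound activation plus 3 SD, cut at about 130% in these data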;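 also: 0% = background luminescence of wells with medium and substrate only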
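System – human U3A cells carrying STAT3-luciferase construct · Probe or stimulus – Interleukin-6, 33 ng/mL · Schedule – compound 1 h, then IL-6 6 h at 37 °C · Signal – luminescence from STAT3-driven luciferase reporter · Evaluation – percent of IL-6-only median luminescence · Benchmarks – IL-6-only high control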
MT stabilizer – microtubule stabilization, imaging screen. hit rate 0.83% among 200,000. % tubulin-high responders, % at 10 µM. HeLa tubulin immunostaining HCS, 24 h; share of cells brighter than vehicle mean+2SD;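 active = plate Z-score above 3 for both tubulin-high and condensed-nucleus cell shares, with cell loss under 80%, at 10 µM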;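 also: anti alpha tubulin signal scored within the nucleus-defined area of each cell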
STAT1 blocker – inhibitors of IFN-gamma induced STAT1 signaling; NIH 3T3 STAT1-luciferase reporter, luminescence; inhibition, % at 5.5 µM; hit rate 0.35% among 200,000; AID 920;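 active = inhibition above a set limit, the mean inhibition across all tested compounds plus 3 SD, cut at about 34% in these data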;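 also: 0% = IFN-gamma with DMSO and 100% = IFN-gamma with 300 µM nifuroxazide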
* marks the source's active call; other numbers are inactive results; · = not tested or not shown.

SMILES | STAT3 inh | bCat nuc transl | STAT3 activator | MT stabilizer | STAT1 blocker
CC1(C)Cc2nc3sc4c(SCC(=O)NCc5ccccc5)ncnc4c3cc2CO1 | -13 | · | 111 | 35* | -34
COC(=O)c1ccc2c(c1)C(C)(C)C(/C=C/c1ccc(OC)c(OC)c1OC)=[N+]2C | 14 | -4 | 91 | 3 | -7
CN1CCC=C(C(=O)N2c3ccccc3Sc3ccc(Cl)cc32)C1 | · | 0 | · | · | ·
COc1ccc([N+](=O)[O-])cc1N(CC1CO1)S(=O)(=O)c1ccc(C)cc1 (stereo unspecified) | -11 | 1 | 111 | 4 | -3
Cc1ccc(NC(=O)CC(NCC2CCCO2)C(=O)O)cc1C (stereo unspecified) | 18 | 8 | 94 | 2 | 7
C(=N\Nc1nc2ccccc2[nH]1)/c1ccccn1 | 111* | · | 12 | 3 | 93*
CCOc1cc(N2CCOCC2)c(OCC)cc1NC(=O)COC(=O)c1cc2ccccc2cc1O | -6 | · | 105 | 2 | 4
COc1cccc(C2=CC(c3cccc(OC)c3OC)n3nnnc3N2)c1 (stereo unspecified) | 12 | 0 | 95 | 23* | 12
c1c2c(cc3sc(N4CCOCC4)nc13)OCCO2 | 89* | 1 | 23 | 5 | 51*
CC(C)CN1C(=O)c2ccc(C(=O)Nc3ccccn3)cc2C1=O | 5 | -3 | 100 | 1 | -10
COc1ccc(-c2cc(C(=O)N3CCN(c4ccccc4)CC3)c3ccccc3n2)cc1 | -12 | 113* | 112 | 17* | -5
Cc1nn(C(=O)CCCn2cc([N+](=O)[O-])cn2)c(C)c1Cl | 11 | 1 | 99 | 4 | 8
CCN(CC)C(=S)NC(=O)c1cc(OC)c(OC)c(OC)c1 | 5 | -4 | 100 | 3 | -2
NC(=S)N/N=C/c1cn(-c2ccccc2)nc1-c1cccnc1 | · | 8 | · | · | ·
CCNc1ccc(Br)cc(C(=O)/C=C/c2ccc(Cl)cc2)c1=O | -18 | -2 | 120 | 16* | -1
O=C(Nc1ccc(Br)cn1)c1cccc2c1-c1ccccc1C2=O | 14 | 1 | 95 | 36* | -7
CN1CCNC(=O)C1CC(=O)NCCc1ccccc1F (stereo unspecified) | -5 | -3 | 106 | 2 | -17
O=C(Nc1cc(C(F)(F)F)ccc1-n1cnc2ccccc21)c1ccccc1 | -5 | -1 | 106 | 2 | 0
c1ccc(-c2noc(-c3ccc4ccccc4c3)n2)nc1 | 113* | · | 9 | 3 | 88*
O=C(COC(=O)c1ncc(Cl)c(Cl)c1Cl)Nc1ccccc1OC(F)F | -40 | · | 134* | 4 | -2
CCc1ccc(NSc2ccccc2[N+](=O)[O-])cc1 | 25 | 1 | 85 | 46* | 12
c1ccc(-c2ccc(C3=Nn4c(nnc4-c4cc(-c5ccccc5)n[nH]4)SC3)cc2)cc1 | -4 | 0 | 106 | 4 | -5
COc1cc(-c2cc(C(=O)N3CCN(c4ccccn4)CC3)c3ccccc3n2)cc(OC)c1OC | 7 | · | 98 | 4 | 23
CCc1ccc(C(=O)COC(=O)CNC(=O)COc2ccccc2)cc1 | -3 | 0 | 101 | 4 | 3
COc1ccc(-c2cnnc(N/N=C/c3ccc(-c4ccc([N+](=O)[O-])cc4)o3)n2)cc1 | -2 | 81* | 103 | 40* | -2
SMILES | STAT3 inh | bCat nuc transl | STAT3 activator | MT stabilizer | STAT1 blocker
CC(C)CNC(=O)c1ccccc1NC(=O)/C=C/c1cccc([N+](=O)[O-])c1 | -1 | 0 | 99 | 1 | -3
O=C(Nc1ccc(N2CCN(C(=O)c3ccccc3)CC2)cc1)c1ccc([N+](=O)[O-])o1 | 1 | 1 | 103 | 15* | -83
COC(=O)c1cn(C(=O)c2ccc(C)cc2C)c2ccccc12 | 14 | -2 | 97 | 15* | 13
COc1ccc(C)cc1N(C(=O)c1ccccc1)c1nc2ccccc2s1 | -27 | 5 | 127 | 5 | -6
CSc1ccccc1C(=O)N1CCN(c2cccc(Cl)c2)CC1 | 14 | 40 | 92 | 21* | 5
Cc1nc(NC(=O)c2ccccc2)sc1Cc1ccc2c(c1)OCO2 | 9 | · | 94 | 11* | -7
CC(=O)N(C)c1ccc(NS(=O)(=O)c2cc(Cl)ccc2Cl)cc1 | 0 | 0 | 101 | 5 | 0
COc1ccc(OCC(=O)Nc2sc3c(c2C(=O)NCC2CCCO2)CCC3)cc1 (stereo unspecified) | -1 | · | 103 | 2 | -1
COc1cccc(C2=CC(c3ccc(N(C)C)cc3)n3nnnc3N2)c1 (stereo unspecified) | 4 | -4 | 99 | 42* | 7
CSc1nnc(C)c(=O)n1COC(=O)c1cc(Cl)ccc1[N+](=O)[O-] | 10 | -2 | 98 | 3 | -1
CCOc1ccc(/C=C/C(O)=C2/C(=O)N(C)C3(C)CC2c2ccccc2O3)cc1OC (stereo unspecified) | -2 | 44 | 110 | 15* | 18
CN(CC(=O)Nc1nc2ccccc2s1)S(=O)(=O)c1ccc(Br)cc1 | -40 | 4 | 134* | 2 | -10
Cc1cc(C2=NNC(=NC3CC3)SC2)c(C)n1Cc1ccco1 | 85* | 36 | 29 | 5 | 52*
Cc1cc(/C=C(\C#N)C(=O)NC2CCCCCC2)c(C)[nH]1 | 1 | -1 | 104 | 10 | -17
CCCCc1nc2sc3c(SCC(=O)NCc4ccco4)ncnc3c2c2c1CCC2 | -4 | 17 | 108 | 33* | 2
Cc1nn(-c2ccccc2Cl)c(Cl)c1/C=N/Nc1nc2ccccc2s1 | 73* | -2 | 39 | 4 | 34
COc1cccc(C2c3[nH]c4ccccc4c3CCN2Cc2cccn2-c2ncccn2)c1 (stereo unspecified) | -31 | 0 | 133* | 1 | -1
CCOC(=O)c1ccc[n+](CC(=O)c2ccccc2)c1 | -10 | -1 | 109 | 8 | 12
COc1ccc(NC(=O)c2cccnc2)c([N+](=O)[O-])c1 | 16 | 3 | 88 | 22* | 1
COc1cccc(N2CC(O)=C(c3nc4ccccc4c(=O)[nH]3)C2=N)c1 | 3 | 109* | 98 | 26* | -11
O=C(COc1ccccc1[N+](=O)[O-])Nc1cccnc1 | 19 | -1 | 90 | 2 | -25
CCOC(=O)c1ccc(NC(=O)CN2C(=O)NC3(CCCCCC3)C2=O)cc1 | -10 | 0 | 108 | 2 | 1
O=C(C1CCCO1)N1CCN(C(=S)Nc2ccccc2F)CC1 (stereo unspecified) | 1 | -2 | 102 | 2 | 4
Cc1cccc(NC(=O)c2onc3c2CCCC3)c1C | -10 | 0 | 112 | 2 | -45
CC(=O)N(Cc1ccc(Br)cc1)c1cccc(C)c1C | 2 | 52* | 102 | 16 | -3
SMILES | STAT3 inh | bCat nuc transl | STAT3 activator | MT stabilizer | STAT1 blocker
CCN1CCN(CC(=O)N2CCCC(C(=O)c3ccc(Oc4ccccc4)cc3)C2)CC1 (stereo unspecified) | -2 | 0 | 104 | 1 | 4
CCCCNc1c2c3c(cccc3n(C)c1=O)C(=O)c1ccccc1-2 | 12 | 2 | 93 | 27* | 8
COc1ccc(CCn2c(C3CCCCC3)nc3c(c(=O)c4ccccc4n3C)c2=O)cc1 | · | 51* | · | · | ·
CC1=NN(c2ccccc2)C(=O)/C1=C\c1c(C)[nH]n(-c2ccccc2)c1=O | -49 | -2 | 144* | 3 | -1
Cc1ccc(/C=C/c2nc3ccccc3s2)s1 | 70* | -1 | 43 | 3 | 44*
O=C(Cc1ccccc1)c1c[nH]c(C(=O)NC2CCCC2)c1 | 12 | -5 | 92 | 3 | -7

From PubChem
